Reference: ChEMBL document CHEMBL1772981, “Discovery of 2-arylbenzoxazoles as upregulators of utrophin production for the treatment of Duchenne muscular dystrophy” (J Med Chem, 2011)
In brackets after ≈: the same amount, converted by molar mass.

How the values were obtained:
[1] = species on record: Mus musculus; assay: Activation of UTRN promoter in mouse H2K cells assessed as upregulation of UTRN production after 48 hrs by luciferase reporter linked assay; format: functional, cell-based
In short: (§1)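 H2K myoblasts stably carrying a utrophin (UTRN) promoter–luciferase reporter were plated 24 h before dosing and exposed to compound for 48 h. Luciferase was read by luminescence (Steady-Glo). The primary screen was at 10 μM and the secondary at six concentrations for EC50, both in triplicate. Non-EC50 values are % of the reference upregulator's maximum, given with the concentration at maximum.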

[2] = species on record: Mus musculus; assay: Activation of UTRN promoter in mouse H2K cells assessed as upregulation of UTRN production at 10 uM after 72 hrs by RT-PCR analysis; format: functional
In short: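 H2K cells were seeded at 25000 per well, left 24 h, then dosed for 72 h in 1% DMSO final. Total RNA was extracted and reverse transcribed. qPCR used an amplicon spanning the UTRN exon 3–4 boundary, with β-actin as the endogenous control, and was quantified by ΔΔCT. Values are % UTRN relative to DMSO control (=100), with P value.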

[3] = Half life in mouse liver microsomes; format: ADME, Microsome
[4] = Half life in human liver microsomes; format: ADME, Microsome
[5] = Aqueous solubility of the compound by turbidimetry; format: physicochemical; conditions: buffer
In short: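 Turbidimetric aqueous solubility, reported as the final test compound concentration.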

[6] = species on record: Mus musculus; assay: Activation of UTRN promoter in mouse H2K cells assessed as upregulation of UTRN production at 10 uM after 48 hrs by luciferase reporter linked assay; format: functional; in short: as §1
[7] = species on record: Mus musculus; assay: Activation of UTRN promoter in mouse H2K cells assessed as upregulation of UTRN production at 30 uM after 48 hrs by luciferase reporter linked assay; format: functional; in short: as §1
[8] = species on record: Mus musculus; assay: Activation of UTRN promoter in mouse H2K cells assessed as upregulation of UTRN production at 3 uM after 48 hrs by luciferase reporter linked assay; format: functional; in short: as §1
[9] = tested on: Mus musculus; assay: Tmax in CD1 mouse at 10 mg/kg, ip; format: ADME, organism-based; set-up: dose 10 mg/kg, route intraperitoneal; conditions: in vivo
In short: (§2)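 Male CD1 mice were dosed i.p. at 10 mg/kg in 95% PBS containing 0.1% Tween 20 and 5% DMSO. Plasma was sampled at 5–360 or 5–480 min. AUC is in μg.min/mL. Half-life was not calculated where the log concentration–time plot lacked a linear region of at least three points.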

[10] = tested on: Mus musculus; assay: Cmax in CD1 mouse at 10 mg/kg, ip; format: ADME, organism-based; set-up: dose 10 mg/kg, route intraperitoneal; conditions: in vivo; in short: as §2
[11] = tested on: Mus musculus; assay: Half life in CD1 mouse at 10 mg/kg, ip; format: ADME, organism-based; set-up: dose 10 mg/kg, route intraperitoneal; conditions: in vivo; in short: as §2
[12] = tested on: Mus musculus; assay: AUC in CD1 mouse at 10 mg/kg, ip; format: ADME, organism-based, Plasma; set-up: dose 10 mg/kg, route intraperitoneal; conditions: in vivo; in short: as §2
[13] = Tmax in CD1 mouse at 50 mg/kg, ip; format: ADME, organism-based; set-up: dose 50 mg/kg, route intraperitoneal; conditions: in vivo
In short: (§3)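 Male CD1 mice were given 50 mg/kg i.p. in 95% PBS with 0.1% Tween 20 and 5% DMSO. Plasma was sampled at 0.08, 0.25, 0.5, 1, 2, 4, 8 and 24 h in three animals, and values are the mean in ng/mL.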

[14] = Cmax in CD1 mouse at 50 mg/kg, ip; format: ADME, organism-based; set-up: dose 50 mg/kg, route intraperitoneal; conditions: in vivo; in short: as §3
[15] = AUC in CD1 mouse at 50 mg/kg, ip; format: ADME, organism-based; set-up: dose 50 mg/kg, route intraperitoneal; conditions: plasma; in short: as §3

EC50 ([1]; Mus musculus, H2K, 48 h) [µM] | Compound | Activity [6] [%] | also measured
3 | CCS(=O)(=O)c1ccc2oc(-c3ccc(Cl)c(Cl)c3)nc2c1 | – | Activity [2]: 138.3%; half-life [3]: 1.68 h; half-life [4]: 1.75 h; solubility kinetic [5]: 3 µM (≈ 1.07 µg/mL)
> 30 | CCS(=O)(=O)c1ccc2oc(-c3cccc(Cl)c3)nc2c1 | – | –
> 30 | CCS(=O)(=O)c1ccc2oc(-c3ccc(Cl)cn3)nc2c1 | – | –
> 10 | CCS(=O)(=O)c1ccc2oc(-c3cccc(Cl)c3F)nc2c1 | – | –
> 30 | CCS(=O)(=O)c1ccc2oc(-c3ccco3)nc2c1 | – | –
4.2 | CCS(=O)(=O)c1ccc2oc(-c3ccc4c(c3)OCO4)nc2c1 | – | –
> 30 | CCS(=O)(=O)c1ccc2oc(-c3cnc4ccccc4c3)nc2c1 | – | –
1.9 | CCS(=O)(=O)c1ccc2oc(-c3ccc4ncccc4c3)nc2c1 | – | –
> 30 | CCS(=O)(=O)c1ccc2oc(-c3ccc4nccnc4c3)nc2c1 | – | –
> 30 | CCS(=O)(=O)c1ccc2oc(-c3cccc4ccccc34)nc2c1 | – | –
2.3 | CCS(=O)(=O)c1ccc2oc(-c3ccc4c(c3)CCC4)nc2c1 | – | half-life [4]: 0.333 h
> 30 | CCS(=O)(=O)c1ccc2oc(-c3ccc(-c4ccccc4)cc3)nc2c1 | – | –
> 30 | CCS(=O)(=O)c1ccc2oc(-c3ccc(Oc4ccccc4)cc3)nc2c1 | – | –
> 30 | CCS(=O)(=O)c1ccc2oc(-c3cccc(Oc4ccccc4)c3)nc2c1 | – | –
> 30 | CCCS(=O)(=O)c1ccc2oc(-c3ccc(Cl)cc3)nc2c1 | – | –
> 30 | CCS(=O)(=O)c1ccc2nc(-c3ccc(Cl)cc3)oc2c1 | – | –
10.6 | CCS(=O)(=O)c1ccc2nc(-c3ccc(Cl)c(Cl)c3)oc2c1 | – | –
5 | CCS(=O)(=O)c1ccc2oc(-c3ccc(Cl)cc3)nc2c1 | – | half-life [3]: 0.51 h; half-life [4]: 1.15 h; Tmax [9]: 5 min; Cmax [10]: 5650 ng/mL; t1/2 [11]: 2.18 h; AUC [12]: 9650 ng·h/mL; solubility kinetic [5]: 10 µM (≈ 3.22 µg/mL)
1.8 | CCS(=O)(=O)c1ccc2oc(-c3ccc4ccccc4c3)nc2c1 [EZUTROMID] | – | EC50 ([1]; h2k): 0.91 µM; Activity [2]: 143%; half-life [3]: 1.36 h; half-life [4]: 1.75 h; Tmax [13]: 0.25 h; Cmax [14]: 1490 ng/mL; AUC [15]: 7000 ng·h/mL; solubility kinetic [5]: 3 µM (≈ 1.01 µg/mL)

The next lines start with the molecule.

Compound | EC50 ([1]; Mus musculus, H2K, 48 h) [µM] | Activity [6] [%] | also measured
CC(C)C(=O)Nc1ccc2nc(-c3ccc(Cl)c(Cl)c3)oc2c1 | 4 | – | Activity [2]: 111.5%
CCS(=O)(=O)c1ccc2oc(-c3cccc(Cl)c3Cl)nc2c1 | – | 40 | –
CCS(=O)(=O)c1ccc2oc(-c3cccs3)nc2c1 | – | – | Activity [7]: 29%
CCS(=O)(=O)c1ccc2oc(-c3ccc4ccccc4n3)nc2c1 | – | – | Activity [8]: 59%
CCS(=O)(=O)c1ccc2oc(-c3cc4ccccc4cn3)nc2c1 | – | 63 | –
CCS(=O)(=O)c1ccc2oc(-c3ccc4sccc4c3)nc2c1 | – | 86 | half-life [4]: 0.983 h
CCS(=O)(=O)c1ccc2oc(-c3ccc4c(c3)CCCC4)nc2c1 | – | 51 | –
CCS(=O)(=O)c1ccc2oc(C3CCc4ccccc4C3)nc2c1 (stereo unspecified) | – | 32 | –
CCS(=O)(=O)c1ccc2oc(-c3ccc4occc4c3)nc2c1 | – | 73 | –
CCS(=O)(=O)c1ccc2oc(-c3ccc4[nH]ccc4c3)nc2c1 | – | 81 | –
CCS(=O)(=O)c1ccc2oc(Cc3ccc4ccccc4c3)nc2c1 | > 30 | – | –
CCS(=O)(=O)c1ccc2oc(/C=C/c3ccccc3)nc2c1 | – | 53 | –
CCCc1nc2cc(S(=O)(=O)CC)ccc2o1 | – | 14 | –
CCS(=O)(=O)c1ccc2oc(C3CCCCC3)nc2c1 | – | 25 | –
CS(=O)(=O)c1ccc2oc(-c3ccc(Cl)cc3)nc2c1 | – | 53 | –
CC(C)S(=O)(=O)c1ccc2oc(-c3ccc(Cl)cc3)nc2c1 | 10.2 | – | –
CC(C)S(=O)(=O)c1ccc2oc(-c3ccc(Cl)c(Cl)c3)nc2c1 | – | 45 | –
NS(=O)(=O)c1ccc2oc(-c3ccc(Cl)cc3)nc2c1 | – | – | Activity [7]: 60%
O=S(=O)(O)c1ccc2oc(-c3ccc(Cl)cc3)nc2c1 | > 30 | – | –
CCN(CC)S(=O)(=O)c1ccc2oc(-c3ccc(Cl)cc3)nc2c1 | – | 28 | –
CS(=O)(=O)c1ccc2oc(-c3ccc4ccccc4c3)nc2c1 | – | – | Activity [8]: 95%; half-life [3]: 0.557 h
CCS(=O)(=O)c1ccc2oc(-c3ccccc3Cl)nc2c1 | – | – | Activity [7]: 62%
CCS(=O)(=O)c1ccc2oc(-c3ccccc3)nc2c1 | – | 69 | solubility kinetic [5]: 100 µM (≈ 28.7 µg/mL)
